Data taken from article PMC9534497 (Science Advances, 2022).

Columns and labels:
[1] = tested on: E. coli CM742 (dnaA46ts) carrying pRD (seqA); assay: Growth of dnaA46ts cells with SeqA-expressing plasmid pRD; type: cell-based; settings: 30°C, IPTG 50 μM (SeqA expressed), no arabinose, 0.2% arabinose or 0.2% glucose
Procedure, shortened: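 Cells carrying the IPTG-inducible seqA plasmid were made competent on LB-agar with tetracycline and 50 μM IPTG. They were transformed with pBAD-based dnaA plasmids and selected at 30°C on tetracycline (12.5 μg/ml) plus ampicillin (100 μg/ml). Single colonies were grown in LB to OD600 ~0.1. Equal OD units were replica-plated with no sugar, 0.2% arabinose or 0.2% glucose.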

E. coli EH3827 = assay: In vivo replication assay, poriC transformation of ∆dnaA cells; type: cell-based; settings: 0.1 or 0.2% arabinose, versus DnaA WT
[2] = tested on: E. coli EH3287 (∆dnaA/pgsA^+); assay: Subcellular fractionation and immunoblotting of DnaA; type: cell-based; settings: 0.2% arabinose for 90 min
Procedure, shortened: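 ΔdnaA/pgsA+ cells carrying arabinose-inducible dnaA alleles were grown to OD600 ~0.1, then induced with 0.2% arabinose for 90 min. Lysis used lysozyme (300 μg/ml) plus three freeze-thaw cycles. Cytosol and membranes were separated at 44,000 rpm for 30 min. Membranes were solubilized in octyl-thio-glucoside or CHAPS, recentrifuged and dialysed overnight. Protein levels are relative to wild type, averaged over three biological replicates.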

[3] = ThermoFluor assay, melting point of DnaA proteins; type: physicochemical, E. coli
[4] = DTSSP cross-linking for higher-oligomer forms of DnaA; type: biochemical, E. coli; settings: ATP form treated with DTSSP
E. coli MG1655 = assay: Growth of wild-type host on overexpression of DnaA; type: cell-based; settings: 30°C, WT host
E. coli CM742 (dnaA46ts) = assay: Flow cytometry, total DNA content per cell; type: cell-based; settings: 30°C, 0.2% arabinose, rifampicin and cephalexin 2.5 hours
Procedure, shortened: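 Host is dnaA46ts E. coli transformed with pBAD-derived plasmids carrying wild-type or mutant dnaA under an arabinose promoter. Overnight LB cultures with antibiotics were diluted to OD600 ~0.005 and grown 45 min. Each culture was split: one half got 0.2% arabinose, the other 0.2% glucose. At 30°C to OD600 0.15, then rifampicin (150 μg/ml) plus cephalexin (10 μg/ml) for 2.5 h; DNA content measured by flow cytometry.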

[5] = Stability of ATP binding of DnaA at 4°, 30° or 42°C, filter retention assay; parameters: species or system E. coli
Procedure, shortened: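 Purified DnaA (1.9 μM) was loaded with 1 μM [α-32P]ATP in PP-60 buffer for 15 min at 4°C, then held at 4°, 30° or 42°C. Aliquots were withdrawn at timed intervals. Bound nucleotide was measured by retention on nitrocellulose filters and scintillation counting.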

[6] = 37°C, at least 60 min, not challenged with acidic phospholipids; cited from earlier work
[7] = ThermoFluor assay with SUVs composed of DOPG; type: physicochemical, E. coli; settings: ATP-bound form
Procedure, shortened: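 DnaA (10 μM) was pre-incubated with 5 mM ATP on ice for 15 min, then mixed with DOPG small unilamellar vesicles at the stated concentrations. SYPRO Orange (50× dilution) was added to 50 μl final volume. Fluorescence was recorded from 25° to 95°C at 1 min/°. Tm and −dF/dT came from a variable-slope sigmoidal fit.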

[8] = protein 5 μM with ATP 5 mM (Fig. 2)
[9] = 4° and 30°C, with reduced affinity
[10] = ATP-bound form, protein 10 μM, ATP 5 mM, no SUVs (Fig. 7C)

B1: DnaA(D118Q): DnaA mutant, Asp^118 in the linker domain substituted with Gln (protein)
chain: MSLSLWQQCLARLQDELPATEFSMWIRPLQAELSDNTLALYAPNRFVLDWVRDKYLNNINGLLTSFCGADAPQLRFEVGTKPVTQTPQAAVTSNVAAPAQVAQTQPQRAAPSTRSGWQNVPAPAEPTYRSNVNVKHTFDNFVEGKSNQLARAAARQVADNPGGAYNPLFLYGGTGLGKTHLLHAVGNGIMARKPNAKVVYMHSERFVQDMVKALQNNAIEEFKRYYRSVDALLIDDIQFFANKERSQEEFFHTFNALLEGNQQIILTSDRYPKEINGVEDRLKSRFGWGLTVAIEPPELETRVAILMKKADENDIRLPGEVAFFIAKRLRSNVRELEGALNRVIANANFTGRAITIDFVREALRDLLALQEKLVTIDNIQKTVAEYYKIKVADLLSKRRSRSVARPRQMAMALAKELTNHSLPEIGDAFGGRDHTTVLHACRKIEQLREESHDIKEDFSNLIRTLSS
modifications: left off: His10, N-terminal, state not stated
[1]
  growth on LB-agar plates: showed growth at 30 °C
E. coli EH3827
  reduction in the number of transformants: at least 50 fold
[2]
  DnaA in OTG-solubilized membrane fraction (immunoblotting): abundant accumulation in the membrane
[3]; [8]
  melting point: 49 °C
[4]
  formation of higher-order oligomer assemblies: higher-order oligomer assemblies were not formed
E. coli MG1655
  growth of the host on induced expression: no growth defect
E. coli CM742 (dnaA46ts)
  overreplication / DNA content per cell upon induction of DnaA: more extensive
[5]; [9]
  retention of bound ATP: maintained its ATP form

B2: DnaA(WT): wild-type E. coli chromosomal replication initiator protein DnaA, purified 10× histidine-tagged (protein)
chain: MSLSLWQQCLARLQDELPATEFSMWIRPLQAELSDNTLALYAPNRFVLDWVRDKYLNNINGLLTSFCGADAPQLRFEVGTKPVTQTPQAAVTSNVAAPAQVAQTQPQRAAPSTRSGWDNVPAPAEPTYRSNVNVKHTFDNFVEGKSNQLARAAARQVADNPGGAYNPLFLYGGTGLGKTHLLHAVGNGIMARKPNAKVVYMHSERFVQDMVKALQNNAIEEFKRYYRSVDALLIDDIQFFANKERSQEEFFHTFNALLEGNQQIILTSDRYPKEINGVEDRLKSRFGWGLTVAIEPPELETRVAILMKKADENDIRLPGEVAFFIAKRLRSNVRELEGALNRVIANANFTGRAITIDFVREALRDLLALQEKLVTIDNIQKTVAEYYKIKVADLLSKRRSRSVARPRQMAMALAKELTNHSLPEIGDAFGGRDHTTVLHACRKIEQLREESHDIKEDFSNLIRTLSS
modifications: left off: His10, N-terminal, state not stated
[6]
  ATP-DnaA complex remaining intact: > 90%
[2]
  DnaA in OTG-solubilized membrane fraction (immunoblotting): retained in the OTG-solubilized membrane fractions
[3]; [10]
  melting point: approximately 57 °C
[3]; [8]
  melting point: 57 °C
[7]; 100 μM DOPG SUVs (Fig. 7E)
  melting point (peak): 44 °C
[5]; 4°, 30° and 42°C, up to 60 min
  retention of bound ATP: retained ATP at different temperatures comparably

B3: mutant DnaA protein where Asp^118 is substituted with Gly: DnaA mutant, Asp^118 substituted with Gly (protein, UniProt P03004 1-467, looked up, variant D118G)
Chromosomal replication …: MSLSLWQQCLARLQDELPATEFSMWIRPLQAELSDNTLALYAPNRFVLDWVRDKYLNNINGLLTSFCGADAPQLRFEVGTKPVTQTPQAAVTSNVAAPAQVAQTQPQRAAPSTRSGWGNVPAPAEPTYRSNVNVKHTFDNFVEGKSNQLARAAARQVADNPGGAYNPLFLYGGTGLGKTHLLHAVGNGIMARKPNAKVVYMHSERFVQDMVKALQNNAIEEFKRYYRSVDALLIDDIQFFANKERSQEEFFHTFNALLEGNQQIILTSDRYPKEINGVEDRLKSRFGWGLTVAIEPPELETRVAILMKKADENDIRLPGEVAFFIAKRLRSNVRELEGALNRVIANANFTGRAITIDFVREALRDLLALQEKLVTIDNIQKTVAEYYKIKVADLLSKRRSRSVARPRQMAMALAKELTNHSLPEIGDAFGGRDHTTVLHACRKIEQLREESHDIKEDFSNLIRTLSS
[3]; [8]
  melting point: 55 °C

B4: DnaA(D118A) (protein, UniProt P03004 1-467, looked up, variant D118A)
Chromosomal replication …: MSLSLWQQCLARLQDELPATEFSMWIRPLQAELSDNTLALYAPNRFVLDWVRDKYLNNINGLLTSFCGADAPQLRFEVGTKPVTQTPQAAVTSNVAAPAQVAQTQPQRAAPSTRSGWANVPAPAEPTYRSNVNVKHTFDNFVEGKSNQLARAAARQVADNPGGAYNPLFLYGGTGLGKTHLLHAVGNGIMARKPNAKVVYMHSERFVQDMVKALQNNAIEEFKRYYRSVDALLIDDIQFFANKERSQEEFFHTFNALLEGNQQIILTSDRYPKEINGVEDRLKSRFGWGLTVAIEPPELETRVAILMKKADENDIRLPGEVAFFIAKRLRSNVRELEGALNRVIANANFTGRAITIDFVREALRDLLALQEKLVTIDNIQKTVAEYYKIKVADLLSKRRSRSVARPRQMAMALAKELTNHSLPEIGDAFGGRDHTTVLHACRKIEQLREESHDIKEDFSNLIRTLSS
[3]; [8]
  melting point: no shift
[5]; 4°, 30° and 42°C, up to 60 min
  retention of bound ATP: retained ATP at different temperatures comparably

B5: DnaA(L366K): DnaA with substitution L366K in the AAA+ membrane-binding region (protein, UniProt P03004 1-467, looked up, variant L366K)
Chromosomal replication …: MSLSLWQQCLARLQDELPATEFSMWIRPLQAELSDNTLALYAPNRFVLDWVRDKYLNNINGLLTSFCGADAPQLRFEVGTKPVTQTPQAAVTSNVAAPAQVAQTQPQRAAPSTRSGWDNVPAPAEPTYRSNVNVKHTFDNFVEGKSNQLARAAARQVADNPGGAYNPLFLYGGTGLGKTHLLHAVGNGIMARKPNAKVVYMHSERFVQDMVKALQNNAIEEFKRYYRSVDALLIDDIQFFANKERSQEEFFHTFNALLEGNQQIILTSDRYPKEINGVEDRLKSRFGWGLTVAIEPPELETRVAILMKKADENDIRLPGEVAFFIAKRLRSNVRELEGALNRVIANANFTGRAITIDFVREALRDKLALQEKLVTIDNIQKTVAEYYKIKVADLLSKRRSRSVARPRQMAMALAKELTNHSLPEIGDAFGGRDHTTVLHACRKIEQLREESHDIKEDFSNLIRTLSS
[2]
  DnaA in OTG-solubilized membrane fraction (immunoblotting): retained in the OTG-solubilized membrane fractions
[3]; [10]
  melting point: 54 °C
[7]; 25 μM DOPG SUVs (Fig. 7D)
  melting point (peak): 50 °C
[7]; 100 μM DOPG SUVs (Fig. 7E)
  melting point (peak): did not shift further

B6: DnaA(A184V): control DnaA mutant defective in ATP binding, changed residue within nucleotide-binding pocket of domain III (protein, UniProt P03004 1-467, looked up, variant A184V)
Chromosomal replication …: MSLSLWQQCLARLQDELPATEFSMWIRPLQAELSDNTLALYAPNRFVLDWVRDKYLNNINGLLTSFCGADAPQLRFEVGTKPVTQTPQAAVTSNVAAPAQVAQTQPQRAAPSTRSGWDNVPAPAEPTYRSNVNVKHTFDNFVEGKSNQLARAAARQVADNPGGAYNPLFLYGGTGLGKTHLLHVVGNGIMARKPNAKVVYMHSERFVQDMVKALQNNAIEEFKRYYRSVDALLIDDIQFFANKERSQEEFFHTFNALLEGNQQIILTSDRYPKEINGVEDRLKSRFGWGLTVAIEPPELETRVAILMKKADENDIRLPGEVAFFIAKRLRSNVRELEGALNRVIANANFTGRAITIDFVREALRDLLALQEKLVTIDNIQKTVAEYYKIKVADLLSKRRSRSVARPRQMAMALAKELTNHSLPEIGDAFGGRDHTTVLHACRKIEQLREESHDIKEDFSNLIRTLSS
[1]
  growth on LB-agar plates: showed growth at 30 °C
E. coli EH3827
  reduction in the number of transformants: at least 50 fold
[3]; [8]
  melting point: 49 °C
E. coli CM742 (dnaA46ts)
  overreplication / DNA content per cell upon induction of DnaA: more extensive
[5]; [9]
  retention of bound ATP: maintained its ATP form

B7: Apo-DnaA: DnaA protein without bound nucleotide, ground or inactive state (protein, UniProt P03004 1-467, looked up)
Chromosomal replication …: MSLSLWQQCLARLQDELPATEFSMWIRPLQAELSDNTLALYAPNRFVLDWVRDKYLNNINGLLTSFCGADAPQLRFEVGTKPVTQTPQAAVTSNVAAPAQVAQTQPQRAAPSTRSGWDNVPAPAEPTYRSNVNVKHTFDNFVEGKSNQLARAAARQVADNPGGAYNPLFLYGGTGLGKTHLLHAVGNGIMARKPNAKVVYMHSERFVQDMVKALQNNAIEEFKRYYRSVDALLIDDIQFFANKERSQEEFFHTFNALLEGNQQIILTSDRYPKEINGVEDRLKSRFGWGLTVAIEPPELETRVAILMKKADENDIRLPGEVAFFIAKRLRSNVRELEGALNRVIANANFTGRAITIDFVREALRDLLALQEKLVTIDNIQKTVAEYYKIKVADLLSKRRSRSVARPRQMAMALAKELTNHSLPEIGDAFGGRDHTTVLHACRKIEQLREESHDIKEDFSNLIRTLSS
modifications: nucleotide-free
[3]; Apo form, no ATP
  melting point: 44 °C
